From ChEMBL document CHEMBL1125435, “Synthesis and biological activity of open-chain analogues of 5,6,7,8-tetrahydrofolic acid--potential antitumor agents” (J Med Chem, 1992)

Legend:
[1] = system: MCF7; assay: In vitro inhibition of growth of MCF-7 human breast adenocarcinoma using 72 hours continuous exposure; type: functional, cell-based
How it was run: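 ATCC MCF-7 cells grown in RPMI 1640 with 10 nM calcium leucovorin as folate source, 10% dialyzed fetal calf serum, penicillin, streptomycin and sodium pyruvate (110 μg/mL). Cells seeded at 15000/well, preincubated 24 h at 37 °C, then exposed 72 h (37 °C, 5% CO2), triplicate per concentration. Growth read by MTT reduction, formazan dissolved in DMSO, A570 (reference 750 nm), against a cell-number standard curve.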

[2] = system: MOLT-4; assay: Compound was evaluated for inhibition of [3H]methotrexate uptake into MOLT-4 cells; type: functional, cell-based; conditions: Homo sapiens
[3] = system: MOLT-4; assay: In vitro inhibitory activity against MOLT-4 T-cell leukemia cell AICAR transformylase; type: functional, cell-based, Homo sapiens; conditions: for IC50: Homo sapiens, MOLT-4
[4] = target: GAR transformylase (Sus scrofa); assay: In vitro inhibition of hog liver GAR transformylase with (6R)-10-formyl-FH4 as cofactor

Row | IC50 [1] [µM] | IC50 [2] [µM] | IC50 [3] [µM] | IC50 [4] [µM] | SMILES | Inhibition [3] [%]
1 | 0.018 | 1.5 |  |  | Nc1nc(O)c2c(n1)NCC(CCc1ccc(C(=O)NC(CCC(=O)O)C(=O)O)cc1)C2 (stereo unspecified) | 
2 | 0.023 | 0.8 | 25.8 |  | Nc1nc(N)c(CCCSc2ccc(C(=O)NC(CCC(=O)O)C(=O)O)cc2)c(O)n1 (stereo unspecified) | 
3 | 5 | 1.5 |  |  | Nc1nc(N)c(CCCCNc2ccc(C(=O)NC(CCC(=O)O)C(=O)O)cc2)c(O)n1 (stereo unspecified) | 
4 | 0.061 | 0.9 |  |  | Nc1nc(N)c(CCCCc2ccc(C(=O)N[C@@H](CCC(=O)O)C(=O)O)cc2)c(=O)[nH]1 [DIDEAZAACYCLOTETRAHYDROFOLIC ACID] | 
5 | 0.115 | 0.7 | 182 |  | Nc1nc(N)c(CCCNc2ccc(C(=O)NC(CCC(=O)O)C(=O)O)c(Cl)c2)c(O)n1 (stereo unspecified) | 
6 | 0.063 | 1 | 133 |  | Nc1nc(N)c(CCCNc2ccc(C(=O)NC(CCC(=O)O)C(=O)O)cc2F)c(O)n1 (stereo unspecified) | 
7 |  | 1.2 |  | 3 | Nc1nc(N)c(CCCNc2ccc(C(=O)N[C@@H](CCC(=O)O)C(=O)O)cc2)c(O)n1 | 
8 | > 100 | > 100 |  |  | Nc1nnc(C2CCN(c3ccc(C(=O)NC(CCC(=O)O)C(=O)O)cc3)C2=O)c(O)n1 (stereo unspecified) | 
9 | > 50 | 2 |  |  | Nc1ncnc(O)c1CCCNc1ccc(C(=O)NC(CCC(=O)O)C(=O)O)cc1 (stereo unspecified) | 26
10 | 5 | 1 |  |  | COc1cc(C(=O)NC(CCC(=O)O)C(=O)O)ccc1NCCCc1c(N)nc(N)nc1O (stereo unspecified) | 
11 | 0.033 | 0.7 | 79.3 |  | Nc1nc(N)c(CCCNc2ccc(C(=O)NC(CCC(=O)O)C(=O)O)c(F)c2)c(O)n1 (stereo unspecified) | 
12 | 0.25 | 1.3 |  |  | Cc1cc(C(=O)NC(CCC(=O)O)C(=O)O)ccc1NCCCc1c(N)nc(N)nc1O (stereo unspecified) | 
13 | 0.085 | 1.1 |  |  | Nc1nc(N)c(CCCOc2ccc(C(=O)NC(CCC(=O)O)C(=O)O)cc2)c(O)n1 (stereo unspecified) | 
